{"source": "paper PMC11520665", "about": "(Critical Care, 2024)", "experiment": "Safety: treatment-emergent adverse events", "assay_type": "in vivo, patients (adults)", "conditions": "safety population", "method_in_brief": "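Post-hoc pooled data from two randomised, double-blind, double-dummy trials. The safety population was adults in the ICU at randomisation who received ≥1 dose. Dosing was IV test compound weekly (400 mg Day 1, 200 mg Day 8, optional later 200 mg) or IV comparator echinocandin daily (70 mg Day 1, then 50 mg/day). TEAEs ran from dosing to follow-up, coded MedDRA 23.0, graded mild/moderate/severe, and summarised descriptively.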", "key": {"[1]": {"conditions": "ICU at randomisation, n=46 rezafungin, n=67 caspofungin"}, "[2]": {"conditions": "ICU at randomisation, number of events per severity"}}, "data": [{"substance": "Caspofungin", "values": [{"measurement": "TEAE: Abdominal abscess, patients", "setting": "[1]", "value": "4 (6.0) n (%)"}, {"measurement": "TEAE: Abdominal pain, patients", "setting": "[1]", "value": "4 (6.0) n (%)"}, {"measurement": "TEAE: Acidosis, patients", "setting": "[1]", "value": "4 (6.0) n (%)"}, {"measurement": "TEAE: Acute kidney injury, patients", "setting": "[1]", "value": "4 (6.0) n (%)"}, {"measurement": "TEAE: Anaemia, patients", "setting": "[1]", "value": "7 (10.4) n (%)"}, {"measurement": "TEAE: Atrial fibrillation, patients", "setting": "[1]", "value": "3 (4.5) n (%)"}, {"measurement": "TEAE: Bradycardia, patients", "setting": "[1]", "value": "5 (7.5) n (%)"}, {"measurement": "TEAE: Constipation, patients", "setting": "[1]", "value": "4 (6.0) n (%)"}, {"measurement": "TEAE: Decubitus ulcer, patients", "setting": "[1]", "value": "5 (7.5) n (%)"}, {"measurement": "TEAE: Deep vein thrombosis, patients", "setting": "[1]", "value": "4 (6.0) n (%)"}, {"measurement": "TEAE: Diarrhoea, patients", "setting": "[1]", "value": "7 (10.4) n (%)"}, {"measurement": "TEAE: Dyspnoea, patients", "setting": "[1]", "value": "4 (6.0) n (%)"}, {"measurement": "TEAE: Fluid overload, patients", "setting": "[1]", "value": "2 (3.0) n (%)"}, {"measurement": "TEAE: Hyperkalaemia, patients", "setting": "[1]", "value": "5 (7.5) n (%)"}, {"measurement": "TEAE: Hypertension, patients", "setting": "[1]", "value": "3 (4.5) n (%)"}, {"measurement": "TEAE: Hypokalaemia, patients", "setting": "[1]", "value": "10 (14.9) n (%)"}, {"measurement": "TEAE: Hypotension, patients", "setting": "[1]", "value": "6 (9.0) n (%)"}, {"measurement": "TEAE: Insomnia, patients", "setting": "[1]", "value": "2 (3.0) n (%)"}, {"measurement": "TEAE: Multiple organ dysfunction syndrome, patients", "setting": "[1]", "value": "3 (4.5) n (%)"}, {"measurement": "TEAE: Nausea, patients", "setting": "[1]", "value": "4 (6.0) n (%)"}, {"measurement": "TEAE: Peripheral oedema, patients", "setting": "[1]", "value": "2 (3.0) n (%)"}, {"measurement": "TEAE: Pleural effusion, patients", "setting": "[1]", "value": "4 (6.0) n (%)"}, {"measurement": "TEAE: Pneumonia, patients", "setting": "[1]", "value": "2 (3.0) n (%)"}, {"measurement": "TEAE: Pneumothorax, patients", "setting": "[1]", "value": "4 (6.0) n (%)"}, {"measurement": "TEAE: Pyrexia, patients", "setting": "[1]", "value": "6 (9.0) n (%)"}, {"measurement": "TEAE: Respiratory failure, patients", "setting": "[1]", "value": "4 (6.0) n (%)"}, {"measurement": "TEAE: Sepsis, patients", "setting": "[1]", "value": "3 (4.5) n (%)"}, {"measurement": "TEAE: Septic shock, patients", "setting": "[1]", "value": "7 (10.4) n (%)"}, {"measurement": "TEAE: Vomiting, patients", "setting": "[1]", "value": "3 (4.5) n (%)"}, {"measurement": "≥ 1 TEAE", "setting": "[1]", "value": "54 (80.6) n (%)"}, {"measurement": "≥ 1 TEAE leading to study/drug discontinuation", "setting": "[1]", "value": "20 (29.9) n (%)"}, {"measurement": "≥ 1 serious TEAE", "setting": "[1]", "value": "38 (56.7) n (%)"}, {"measurement": "≥ 1 study drug-related TEAE", "setting": "[1]", "value": "11 (16.4) n (%)"}, {"measurement": "≥ 1 study drug-related TEAE leading to study/drug discontinuation", "setting": "[1]", "value": "2 (3.0) n (%)"}, {"measurement": "≥ 1 study drug-related serious TEAE", "setting": "[1]", "value": "4 (6.0) n (%)"}, {"measurement": "TEAE: Abdominal abscess, event severity (n): mild/moderate/severe", "setting": "[2]", "value": "0/0/4"}, {"measurement": "TEAE: Abdominal pain, event severity (n): mild/moderate/severe", "setting": "[2]", "value": "3/0/1"}, {"measurement": "TEAE: Acidosis, event severity (n): mild/moderate/severe", "setting": "[2]", "value": "2/2/0"}, {"measurement": "TEAE: Acute kidney injury, event severity (n): mild/moderate/severe", "setting": "[2]", "value": "1/1/2"}, {"measurement": "TEAE: Anaemia, event severity (n): mild/moderate/severe", "setting": "[2]", "value": "3/4/0"}, {"measurement": "TEAE: Atrial fibrillation, event severity (n): mild/moderate/severe", "setting": "[2]", "value": "1/2/0"}, {"measurement": "TEAE: Bradycardia, event severity (n): mild/moderate/severe", "setting": "[2]", "value": "2/3/0"}, {"measurement": "TEAE: Constipation, event severity (n): mild/moderate/severe", "setting": "[2]", "value": "3/1/0"}, {"measurement": "TEAE: Decubitus ulcer, event severity (n): mild/moderate/severe", "setting": "[2]", "value": "2/2/1"}, {"measurement": "TEAE: Deep vein thrombosis, event severity (n): mild/moderate/severe", "setting": "[2]", "value": "1/3/0"}, {"measurement": "TEAE: Diarrhoea, event severity (n): mild/moderate/severe", "setting": "[2]", "value": "4/3/0"}, {"measurement": "TEAE: Dyspnoea, event severity (n): mild/moderate/severe", "setting": "[2]", "value": "1/2/1"}, {"measurement": "TEAE: Fluid overload, event severity (n): mild/moderate/severe", "setting": "[2]", "value": "1/1/0"}, {"measurement": "TEAE: Hyperkalaemia, event severity (n): mild/moderate/severe", "setting": "[2]", "value": "2/2/1"}, {"measurement": "TEAE: Hypertension, event severity (n): mild/moderate/severe", "setting": "[2]", "value": "2/0/1"}, {"measurement": "TEAE: Hypokalaemia, event severity (n): mild/moderate/severe", "setting": "[2]", "value": "8/2/0"}, {"measurement": "TEAE: Hypotension, event severity (n): mild/moderate/severe", "setting": "[2]", "value": "3/3/1"}, {"measurement": "TEAE: Insomnia, event severity (n): mild/moderate/severe", "setting": "[2]", "value": "1/1/0"}, {"measurement": "TEAE: Multiple organ dysfunction syndrome, event severity (n): mild/moderate/severe", "setting": "[2]", "value": "0/0/3"}, {"measurement": "TEAE: Nausea, event severity (n): mild/moderate/severe", "setting": "[2]", "value": "1/3/0"}, {"measurement": "TEAE: Peripheral oedema, event severity (n): mild/moderate/severe", "setting": "[2]", "value": "1/1/0"}, {"measurement": "TEAE: Pleural effusion, event severity (n): mild/moderate/severe", "setting": "[2]", "value": "1/3/0"}, {"measurement": "TEAE: Pneumonia, event severity (n): mild/moderate/severe", "setting": "[2]", "value": "1/1/0"}, {"measurement": "TEAE: Pneumothorax, event severity (n): mild/moderate/severe", "setting": "[2]", "value": "1/3/0"}, {"measurement": "TEAE: Pyrexia, event severity (n): mild/moderate/severe", "setting": "[2]", "value": "5/1/0"}, {"measurement": "TEAE: Respiratory failure, event severity (n): mild/moderate/severe", "setting": "[2]", "value": "0/0/4"}, {"measurement": "TEAE: Sepsis, event severity (n): mild/moderate/severe", "setting": "[2]", "value": "0/0/3"}, {"measurement": "TEAE: Septic shock, event severity (n): mild/moderate/severe", "setting": "[2]", "value": "0/0/7"}, {"measurement": "TEAE: Vomiting, event severity (n): mild/moderate/severe", "setting": "[2]", "value": "2/1/0"}, {"measurement": "Study drug-related serious TEAEs, events", "setting": "each event n = 1", "value": "ventricular tachycardia, rectal haemorrhage, hypertransaminasaemia, and anaphylactic shock"}, {"measurement": "Study drug-related TEAEs that led to study discontinuation, events", "setting": "two patients", "value": "ventricular tachycardia and anaphylactic shock"}]}]}
